KCNQ1 inh: inhibitors of human KCNQ1 channel, primary screen, cell-based, thallium flux, high-throughput; Potassium voltage-gated channel subfamily KQT member 1 (Homo sapiens), P51787; 310,000 compounds, 1.3% hits; CHO-K1 KCNQ1, FluxOR thallium flux fluorescence; hits give high values; B-score at 10 µM;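 active = compounds whose thallium flux B-score, printed positive for inhibition, exceeds three library SD while starting fluorescence stays within three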;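 also: channel opened by potassium depolarization with thallium stimulus after 20 min compound exposure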
KCNK3 inh: human KCNK3 channel inhibitors, primary screen, CHO cells, FluxOR thallium flux, B-score; FluxOR fluorescence; hits give low values; B-score at 10 µM; AID 602410, 2012; 340,000 compounds, 0.84% hits; Potassium channel subfamily K member 3 (Homo sapiens), O14649;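 active = B-score under library mean minus 4 SD, starting fluorescence ratio at most library mean plus 5 SD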;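 also: more negative B-score means stronger inhibition of thallium flux through KCNK3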
hERG protect: hERG rescue from dofetilide block, primary screen, cell-based, CHO-hERG, FluxOR thallium flux, dofetilide IC70; AID 1511, 2009; activation (rescue from dofetilide block), less the hit threshold, % at 10 µM; Voltage-gated inwardly rectifying potassium channel KCNH2 (Homo sapiens), Q12809; dofetilide IC70 present; 310,000 compounds, 0.51% hits;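 active = activation above the mean of controls blocked by dofetilide plus 5 SD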;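 also: thallium influx through hERG after potassium depolarization seen as dye fluorescence rise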
KCNQ1 pot: potentiators or activators of KCNQ1 channel, primary screen, cell-based, thallium flux, high-throughput | Potassium voltage-gated channel subfamily KQT member 1 (Homo sapiens), P51787 | B-score at 10 µM | CHO-K1 KCNQ1, thallium flux FluxOR fluorescence; hits give high values | 310,000 compounds, 0.35% hits;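 active = fluorescence ratio B-score, a plate-corrected score, at least three library SD, with initial intensity B-score within 5 SD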
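Assay system: CHO-K1 cells stably expressing KCNQ1. Medium: assay buffer for compound exposure, DMSO matched across wells. Timing: 37 °C overnight plating, 90-min dark dye load, 20-min compound pretreatment. Signal: kinetic FluxOR fluorescence, 10 s baseline plus 110 s post-stimulus.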
Kir21 block: inhibitors of mouse Kir2.1 inward-rectifier potassium channel | AID 1672, 2009 | Inward rectifier potassium channel 2 (Mus musculus), P35561 | 310,000 compounds, 0.85% hits | B-score at 10 µM | HEK293-Kir2.1, FluxOR thallium flux fluorescence; hits give low values;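 active = fluorescence ratio B-score at or below minus 3 SD of library scores, with starting-brightness B-score within 2 SD, cut at about -4.2 in these data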;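 also: channel flux triggered by added potassium and thallium sulfate stimulus; B-score of peak minus minimum fluorescence over baseline after thallium stimulus; more negative B-score means stronger Kir2.1 block with less thallium influx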
KCNK9 inh: KCNK9 potassium channel inhibitors, primary screen, HEK293 cells, thallium flux. FluxOR thallium flux fluorescence; hits give low values. B-score at 10 µM. 310,000 compounds, 1.2% hits. AID 488922, 2010;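 active = ratio B-score over 3 SD below the library mean, with starting fluorescence within 5 SD of its mean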;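 also: negative B-score means less thallium flux so channel inhibition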
Of the large screens only hits and unclear results are named; the others gave an inactive call. An excerpt weighted towards active compounds, which were near 3.7% of everything screened.

O=S(=O)(Nc1ccc(OC(F)F)cc1)c1ccc(-c2ccon2)s1	none
CCCCC(=O)O	none (no result: KCNK3 inh)
CN1CCN(c2ccccc2NC(=O)c2ccc(-c3ccccc3)cc2)CC1	KCNK3 inh -8.8
Cc1ccc(C)c(C(=O)COC(=O)CNS(=O)(=O)c2ccccc2)c1	none
O=C(c1cnn2c(C(F)(F)F)cc(-c3cccs3)nc12)N1CCN(C(c2ccccc2)c2ccccc2)CC1	KCNQ1 inh 6
Cc1sc2nc(CSc3nnc(Cc4cccs4)n3C3CCCCC3)[nH]c(=O)c2c1C	none
CCCC(=O)Nc1ccc(Cl)c(-c2nc3ncccc3o2)c1	KCNK9 inh -8
O=C(CSc1nc2ncccc2[nH]1)c1ccc2c(c1)OCO2	none
O=C(NC(=S)N1CCOCC1)C12CC3CCC(CC(C3)C1)C2	none
Cc1ccccc1S(=O)(=O)N1[C@@H](c2ccc(F)cc2)C(C(=O)O)=CC[C@H]1c1ccc(Cl)cc1	none (no result: KCNQ1 inh, hERG protect, KCNQ1 pot, Kir21 block, KCNK9 inh)
O=S(=O)(CC=CCS(=O)(=O)c1ccccc1)c1ccccc1	none (no result: KCNQ1 inh, hERG protect, KCNQ1 pot, Kir21 block, KCNK9 inh)
S=C(NNC(=S)Nc1ccccc1)Nc1ccccc1	none
COc1ccc(N2C(=O)CC(N(Cc3ccco3)C(=O)CCC(=O)O)C2=O)cc1 (configuration not stated)	none
c1ccc(Cc2ccc(OCCCNC3CCCC3)cc2)cc1	Kir21 block -8.1 (no result: KCNK3 inh)
OC1CCN(c2c3c(nc4cc(-c5ccc(Cl)cc5)nn24)CCC3)CC1	none
CC(=O)NCCc1nc2cc(NC(=O)COc3ccc(C)cc3)ccc2n1C	none
COc1ccc2[nH]cc(CCNS(=O)(=O)c3ccc(C)cc3)c2c1	none
CCCc1cc(=O)n2[nH]c(-c3ccc(OC)cc3)nc2n1	KCNK9 inh -7.78
C=CC[n+]1c(C)csc1Nc1cccc(Br)c1	KCNK9 inh -6.6
COc1ccc(Cl)cc1S(=O)(=O)N1CCN(C)CC1	none
Cc1nnc2n1N=C(c1ccc(OC(F)F)cc1)C(C)S2 (configuration not stated)	none
Cc1cc(Br)ccc1NC(=O)CNC(=O)CN(C)C1CCS(=O)(=O)C1 (configuration not stated)	none (no result: KCNQ1 inh, hERG protect, KCNQ1 pot, Kir21 block, KCNK9 inh)
CCCCCCCCCCCC(=O)NC(C(=O)O)C(O)c1ccccc1 (configuration not stated)	none
O=C1C2C3c4ccccc4C(c4ccccc43)C2c2nc3ccccc3n21 (configuration not stated)	KCNK9 inh -7.7
CCc1cc(CNC(=O)C2CCC(=O)N(CCc3cccc(F)c3)C2)on1 (configuration not stated)	none
CC(CCc1ccc(O)cc1)NC(c1ccccc1)c1ccc(Cl)cc1 (configuration not stated)	KCNQ1 inh 12
Cc1cccc(-n2c(N)c(-c3nc4ccccc4n3C)c3nc4ccccc4nc32)c1	KCNK3 inh -8.8
CC1CN(S(=O)(=O)c2cccc(C(F)(F)F)c2)CC(C)O1 (configuration not stated)	Kir21 block -4.4
Cc1cccc(C)c1N(C(=O)c1ccco1)C(C(=O)NC1CCCC1)c1ccncc1 (configuration not stated)	none
O=S(=O)(c1ccccc1)c1cnc(-c2cccnc2)nc1-c1ccccc1	none
COc1ccc(CN2CC[C@H]3C=CC[C@@H](C(=O)NCCc4ccccc4)[C@H]3C2=O)cc1OC	none
CCN(C1CCCCC1)S(=O)(=O)c1ccc(OC)c(C)c1	Kir21 block -5.4
O=C(Cn1c(-c2ccccc2Cl)nc2ccccc21)Nc1cccc(Cl)c1	KCNK9 inh -7.5
Cc1cc(Br)cc2cn[nH]c12	none
CC(C)n1cnc2c(N(C)c3ccccc3)nc(N(CCN(C)C)Cc3ccccc3)nc21	Kir21 block -6.8
CSc1ccc(/C=N/NC(=O)c2cccs2)cc1	hERG protect 24.6, KCNQ1 pot 46
Cc1nc2ccccc2c(=O)n1CCCN1CCOCC1	hERG protect 5.8
CCOc1cccc(C(=O)Nc2ccccc2OC(F)F)c1	none
CCCCOP(=O)(OCCCC)C(Nc1ccc(C(=O)OCC)cc1)c1ccncc1 (configuration not stated)	KCNQ1 inh 6
O=c1ccncn1C1OC(CO)C(O)C1O (configuration not stated)	none (no result: KCNQ1 inh, hERG protect, KCNQ1 pot, Kir21 block, KCNK9 inh)
OC(CSc1ccccc1Cl)CN1CCN(c2ccc(F)cc2)CC1 (configuration not stated)	none
CCCCCn1c(=S)[nH]c2ncccc2c1=O	hERG protect 11.5, KCNQ1 pot 20
CC(CCc1ccccc1)NC(=O)CCc1cn(C)c2ccccc12 (configuration not stated)	Kir21 block -5.6
CN(C)S(=O)(=O)N1CCC(Oc2cccc(C(=O)NC3CCOC3)c2)CC1 (configuration not stated)	none
CCOC(=O)c1sc(C)c2c1NC(C)(c1cccs1)NC2=O (configuration not stated)	none
O=C(OCCCOC(=O)c1ccc(O)cc1)c1ccc(O)cc1	Kir21 block -4.94
O=C(Nc1nnc(-c2ccccc2)o1)c1ccc(Cl)cc1	KCNQ1 pot 11
CN(C)CCCCOc1ccccc1-c1ccccc1	none
C=CCn1c(/N=C/c2ccc(N(C)C)cc2)nc2ccccc21	none
O=S(=O)(CCSc1ccc(C(F)(F)F)cn1)c1ccc(Cl)cc1	none
CC(=O)Nc1cccc(NC(=O)Nc2ccc(C)c(Cl)c2)c1	none
CCn1cc(C(=O)NCC(OC)OC)c(=O)c2cc(S(=O)(=O)N3CCC(C)CC3)ccc21	KCNQ1 inh 6
CCOC(=O)c1c(NC(=O)CSc2nnnn2-c2ccc3c(c2)OCO3)sc(C)c1C	none
CCCCCCc1cc2cc(-c3nnc(-c4cc(OC)c(OC)c(OC)c4)o3)c(=O)oc2cc1O	KCNQ1 inh 15 (no result: KCNK3 inh)
O=c1c2ccc(Cl)cc2[nH]c(=S)n1CCC1=CCCCC1	hERG protect 25.3, KCNQ1 pot 20
CCOc1cccc(-c2c(C(=O)N/N=C(\C)c3ccccn3)nnn2-c2nonc2N)c1	KCNK9 inh -7
CCOC(=O)Cc1csc(NC(=O)COc2cc(C)cc(C)c2)n1	none
O=C(N/N=C/c1cn(-c2ccccc2)nc1-c1cc2ccccc2o1)c1cccnc1	KCNQ1 inh 6
Cc1ccccc1OCC(=O)N=Nc1c(O)n(C)c2ccccc12	KCNQ1 pot 8
Cc1c(C(=O)NN2CCOCC2)oc2c1ccc1ccccc12	none

High-throughput results as filed in PubChem BioAssay.
